Results from ChEMBL document CHEMBL3272319, “Alkyl streptozotocin analogues with improved biological activities” (J Med Chem, 1976).

test system: Shigella sonnei; experiment: Antibacterial activity against Shigella sonnei assessed as growth inhibition after 18 hrs by broth dilution method; type: functional; details: not given
In short: (§1)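 Twofold serial dilutions in heart infusion broth. Inoculum was a 24-h heart infusion broth culture diluted 100-fold in physiological saline. Tubes incubated 30 °C for 18 h; the table footnote gives 32 °C for 24 h. MIC in µg/ml is the lowest level giving complete growth inhibition.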

SMILES | MIC
CCCO[C@@H]1O[C@H](CO)[C@@H](O)[C@H](O)[C@H]1NC(=O)N(C)N=O | > 1000 µg/mL

test system: Mus musculus; experiment: Toxicity in ICR mouse allografted with mouse S180A assessed as mortality at 50 mg/kg, ip qd for 5 days; type: organism-based; parameters: dose 50 mg/kg, route intraperitoneal; details: in vivo, 120 h
In short: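 Ascites Sarcoma 180 (1 × 10^7 cells) implanted into ICR mice, six per group; compound in saline ip once daily days 1-5; sacrifice on day 7; total packed cell volume (ascites volume × PCV) compared with controls as T/C %; mortality recorded.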

SMILES | Activity
CCCO[C@@H]1O[C@H](CO)[C@@H](O)[C@H](O)[C@H]1NC(=O)N(C)N=O | Non-toxic

test system: not listed separately; experiment: Ratio of compound LD50 to streptozotocin LD50 for JCL-ICR mouse; type: ADME, organism-based; details: in vivo

SMILES | selectivity ratio
CCCO[C@@H]1O[C@H](CO)[C@@H](O)[C@H](O)[C@H]1NC(=O)N(C)N=O | 2

test system: Enterococcus faecalis; experiment: Antibacterial activity against Streptococcus faecalis ATCC 10541 assessed as growth inhibition after 18 hrs by broth dilution method; type: functional; details: ATCC 10541, 18 h; in short: as §1

SMILES | MIC
CCCO[C@@H]1O[C@H](CO)[C@@H](O)[C@H](O)[C@H]1NC(=O)N(C)N=O | > 1000 µg/mL

test system: Escherichia coli; experiment: Antibacterial activity against Escherichia coli NIHJ JC-2 assessed as growth inhibition after 18 hrs by broth dilution method; type: functional; details: NIHJ JC-2, 18 h; in short: as §1

SMILES | MIC
CCCO[C@@H]1O[C@H](CO)[C@@H](O)[C@H](O)[C@H]1NC(=O)N(C)N=O | > 1000 µg/mL

test system: Micrococcus luteus; experiment: Antibacterial activity against Sarcina lutea ATCC 9341 assessed as growth inhibition after 18 hrs by broth dilution method; type: functional; details: ATCC 9341, 18 h; in short: as §1

SMILES | MIC
CCCO[C@@H]1O[C@H](CO)[C@@H](O)[C@H](O)[C@H]1NC(=O)N(C)N=O | > 1000 µg/mL

test system: Rattus norvegicus; experiment: Diabetogenic activity in Wistar rat assessed as increase in blood sugar level at 74.7 mg/kg, iv administered as single dose by glucose oxidase method; type: ADME, organism-based; parameters: dose 74.7 mg/kg, route intravenous; details: in vivo
In short: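 Male Wistar rats, about 200 g, five per group, fasted 16 h. Single iv dose into the femoral vein in physiological saline, equimolar across compounds. Caudal-vein blood sampled at set times over 24 h. Sugar measured by glucose oxidase.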

SMILES | Activity
CCCO[C@@H]1O[C@H](CO)[C@@H](O)[C@H](O)[C@H]1NC(=O)N(C)N=O | Non-toxic

test system: Bacillus subtilis; experiment: Antibacterial activity against Bacillus subtilis ATCC 6633 assessed as growth inhibition after 18 hrs by broth dilution method; type: functional; details: ATCC 6633, 18 h; in short: as §1

SMILES | MIC
CCCO[C@@H]1O[C@H](CO)[C@@H](O)[C@H](O)[C@H]1NC(=O)N(C)N=O | > 1000 µg/mL

test system: Proteus vulgaris; experiment: Antibacterial activity against Proteus vulgaris AHU 1469 assessed as growth inhibition after 18 hrs by broth dilution method; type: functional; details: AHU 1469, 18 h; in short: as §1

SMILES | MIC
CCCO[C@@H]1O[C@H](CO)[C@@H](O)[C@H](O)[C@H]1NC(=O)N(C)N=O | > 1000 µg/mL

test system: Mus musculus; experiment: Toxicity in BDF1 mouse allografted with mouse L1210 cells assessed as mortality at 50 mg/kg, ip qd for 5 days; type: organism-based; parameters: dose 50 mg/kg, route intraperitoneal; details: in vivo, 120 h
In short: (§2)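 L1210 (1 × 10^5 cells) implanted into BDF1 mice, six per group; compound in saline ip once daily days 1-5; effect read as % increase in life span, ILS = [(treated life span/control life span) − 1] × 100.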

SMILES | Activity
CCCO[C@@H]1O[C@H](CO)[C@@H](O)[C@H](O)[C@H]1NC(=O)N(C)N=O | Non-toxic

test system: not listed separately; experiment: Antitumor activity against mouse S180A allografted in ICR mouse assessed as tumor growth at 50 mg/kg, ip qd for 5 days measured on day 7 relative to control; type: functional; details: route intraperitoneal
In short: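 Ascites Sarcoma 180 (1 × 10^7 cells) implanted into ICR mice, six animals per group. Five daily ip injections in saline (days 1–5). Sacrificed day 7. T/C % computed from total packed cell volume (ascites volume × PCV) vs controls. Grades: 100-66 = -, 65-41 = +, 40-11 = ++, 10-0 = +++.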

SMILES | T/C
CCCO[C@@H]1O[C@H](CO)[C@@H](O)[C@H](O)[C@H]1NC(=O)N(C)N=O | 32%

test system: L1210; experiment: Antitumor activity against mouse L1210 cells allografted in BDF1 mouse assessed as increase in host lifespan at 50 mg/kg, ip qd for 5 days relative to control; type: functional; details: 120 h, route intraperitoneal; in short: as §2

SMILES | ILS at 50 mg/kg
CCCO[C@@H]1O[C@H](CO)[C@@H](O)[C@H](O)[C@H]1NC(=O)N(C)N=O | 30%

test system: Klebsiella pneumoniae; experiment: Antibacterial activity against Klebsiella pneumoniae ATCC 10031 assessed as growth inhibition after 18 hrs by broth dilution method; type: functional; details: ATCC 10031, 18 h; in short: as §1

SMILES | MIC
CCCO[C@@H]1O[C@H](CO)[C@@H](O)[C@H](O)[C@H]1NC(=O)N(C)N=O | > 1000 µg/mL

test system: Mus musculus; experiment: Ratio of compound LD10 to streptozotocin LD10 for JCL-ICR mouse; type: ADME, organism-based; details: in vivo

SMILES | Ratio
CCCO[C@@H]1O[C@H](CO)[C@@H](O)[C@H](O)[C@H]1NC(=O)N(C)N=O | 2

test system: Staphylococcus aureus; experiment: Antibacterial activity against Staphylococcus aureus FDA 209P JC-1 assessed as growth inhibition after 18 hrs by broth dilution method; type: functional; details: FDA 209P JC-1, 18 h; in short: as §1

SMILES | MIC
CCCO[C@@H]1O[C@H](CO)[C@@H](O)[C@H](O)[C@H]1NC(=O)N(C)N=O | > 1000 µg/mL

test system: Pseudomonas fluorescens; experiment: Antibacterial activity against Pseudomonas fluorescens NIHJ B-254 assessed as growth inhibition after 18 hrs by broth dilution method; type: functional; details: NIHJ B-254, 18 h; in short: as §1

SMILES | MIC
CCCO[C@@H]1O[C@H](CO)[C@@H](O)[C@H](O)[C@H]1NC(=O)N(C)N=O | > 1000 µg/mL

test system: Salmonella typhi; experiment: Antibacterial activity against Salmonella typhi IFM 3020 assessed as growth inhibition after 18 hrs by broth dilution method; type: functional, Salmonella enterica subsp. enterica serovar Typhi; details: Salmonella enterica, IFM 3020, 18 h
In short: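 Twofold serial dilutions in heart infusion broth; inoculum from 24 h heart infusion broth culture diluted 100-fold in physiological saline; tubes incubated 30 °C for 18 h; MIC (µg/ml) = lowest level giving complete growth inhibition.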

SMILES | MIC
CCCO[C@@H]1O[C@H](CO)[C@@H](O)[C@H](O)[C@H]1NC(=O)N(C)N=O | > 1000 µg/mL

test system: Mus musculus; experiment: (§3) Acute toxicity in ip dosed JCL-ICR mouse assessed as animal death; type: organism-based; details: in vivo
In short: (§4)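 Groups of ten female JCL-ICR mice given single ip dose in physiological saline; deaths followed over 7 days; LD50 (and LD10) derived by Litchfield–Wilcoxon method.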

SMILES | LD10
CCCO[C@@H]1O[C@H](CO)[C@@H](O)[C@H](O)[C@H]1NC(=O)N(C)N=O | 1240 mg/kg

test system: not listed separately; experiment: as §3; type: organism-based; details: JCL-ICR, in vivo; in short: as §4

SMILES | LD50
CCCO[C@@H]1O[C@H](CO)[C@@H](O)[C@H](O)[C@H]1NC(=O)N(C)N=O | 2150 mg/kg
